Measurements from ChEMBL document CHEMBL4190234, “Design, synthesis and anticancer activity of new monastrol analogues bearing 1,3,4-oxadiazole moiety” (Eur J Med Chem, 2017).

How the values were obtained:
[1] = test system: HL-60(TB); assay: Growth inhibition of human HL-60(TB) cells incubated for 24 hrs by MTT assay; type: functional, cell-based; conditions: HL-60, 24 h
Method in brief: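 Cells at 1.2-1.8×10^4 cells/ml in DMEM with 10% FBS, 10 µg/ml insulin and 1% penicillin/streptomycin, plated overnight at 37°C. Serial 10-fold dilutions added to 0.01–100 µM final, medium as negative control, 24 h. MTT (5 mg/ml) added for 4 h, formazan dissolved in acid-isopropanol, A490 read. Eight separate experiments; percent viable cells used to derive IC50.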

[2] = test system: MOLT-4; assay: Growth inhibition of human MOLT4 cells incubated for 24 hrs by MTT assay; type: functional, cell-based; conditions: MOLT-4, 24 h
[3] = test system: HL-60(TB); assay: Cell cycle arrest in human HL-60(TB) cells assessed as accumulation of apoptotic cells in pre-G phase at 0.294 uM after 24 hrs by propidium iodide staining based flow cytometry (reference value: 1.44%); type: functional
[4] = test system: HL-60(TB); assay: Cell cycle arrest in human HL-60(TB) cells assessed as accumulation at G0/G1 phase at 0.294 uM after 24 hrs by propidium iodide staining based flow cytometry (reference value: 68.43%); type: functional
[5] = test system: HL-60(TB); assay: Cell cycle arrest in human HL-60(TB) cells assessed as accumulation at G2/M phase at 0.294 uM after 24 hrs by propidium iodide staining based flow cytometry (reference value: 7.29%); type: functional
[6] = test system: HL-60(TB); assay: Cell cycle arrest in human HL-60(TB) cells assessed as accumulation at S phase at 0.294 uM after 24 hrs by propidium iodide staining based flow cytometry (reference value: 22.84%); type: functional
[7] = test system: MOLT-4; assay: Cell cycle arrest in human MOLT4 cells assessed as accumulation of apoptotic cells in pre-G phase at 0.43 uM after 24 hrs by propidium iodide staining based flow cytometry (reference value: 0.88%); type: functional
Method in brief: (§1)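 MOLT-4 cells (1×10^6) exposed 24 h to 0.160 or 0.430 μM test agent, DMSO (0.002%) control; trypsinized, washed in ice-cold PBS, fixed in ice-cold 70% ethanol ≥2 h at 4°C, washed, stained with propidium iodide DNA kit; cell cycle distribution (pre-G, G0/G1, S, G2/M) by flow cytometry.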

[8] = test system: MOLT-4; assay: Cell cycle arrest in human MOLT4 cells assessed as accumulation at G0/G1 phase at 0.43 uM after 24 hrs by propidium iodide staining based flow cytometry (reference value: 74.22%); type: functional; method in brief: as §1
[9] = test system: MOLT-4; assay: Cell cycle arrest in human MOLT4 cells assessed as accumulation at G2/M phase at 0.43 uM after 24 hrs by propidium iodide staining based flow cytometry (reference value: 4.35%); type: functional; method in brief: as §1
[10] = test system: MOLT-4; assay: Cell cycle arrest in human MOLT4 cells assessed as accumulation at S phase at 0.43 uM after 24 hrs by propidium iodide staining based flow cytometry (reference value: 20.55%); type: functional; method in brief: as §1
[11] = test system: HL-60(TB); assay: Induction of apoptosis in human HL-60(TB) cells assessed as live cells at 0.294 uM after 24 hrs by Annexin V-FITC/propidium iodide staining based flow cytometry (reference value: 98.57%); type: functional
[12] = test system: HL-60(TB); assay: Induction of apoptosis in human HL-60(TB) cells assessed as early apoptotic cells at 0.294 uM after 24 hrs by Annexin V-FITC/propidium iodide staining based flow cytometry (reference value: 0.84%); type: functional
[13] = test system: HL-60(TB); assay: Induction of apoptosis in human HL-60(TB) cells assessed as late apoptotic cells at 0.294 uM after 24 hrs by Annexin V-FITC/propidium iodide staining based flow cytometry (reference value: 0.39%); type: functional
[14] = test system: HL-60(TB); assay: Induction of apoptosis in human HL-60(TB) cells assessed as necrotic cells at 0.294 uM after 24 hrs by Annexin V-FITC/propidium iodide staining based flow cytometry (reference value: 0.2%); type: functional
[15] = test system: MOLT-4; assay: Induction of apoptosis in human MOLT4 cells assessed as live cells at 0.43 uM after 24 hrs by Annexin V-FITC/propidium iodide staining based flow cytometry (reference value: 99.12%); type: functional
[16] = test system: MOLT-4; assay: Induction of apoptosis in human MOLT4 cells assessed as early apoptotic cells at 0.43 uM after 24 hrs by Annexin V-FITC/propidium iodide staining based flow cytometry (reference value: 0.53%); type: functional
[17] = test system: MOLT-4; assay: Induction of apoptosis in human MOLT4 cells assessed as late apoptotic cells at 0.43 uM after 24 hrs by Annexin V-FITC/propidium iodide staining based flow cytometry (reference value: 0.24%); type: functional
[18] = test system: MOLT-4; assay: Induction of apoptosis in human MOLT4 cells assessed as necrotic cells at 0.43 uM after 24 hrs by Annexin V-FITC/propidium iodide staining based flow cytometry (reference value: 0.11%); type: functional
[19] = test system: HL-60(TB); assay: Induction of apoptosis in human HL-60(TB) cells assessed as increase in apoptotic cells at 0.294 uM after 24 hrs by Annexin V-FITC/propidium iodide staining based flow cytometry relative to control; type: functional
[20] = test system: MOLT-4; assay: Induction of apoptosis in human MOLT4 cells assessed as increase in apoptotic cells at 0.43 uM after 24 hrs by Annexin V-FITC/propidium iodide staining based flow cytometry relative to control; type: functional

CCOC(=O)C1=C(C)NC(=S)NC1c1cccc(O)c1 (stereo unspecified) [MONASTROL]
IC50 [1]: 0.147 µM
IC50 [2]: 0.215 µM
Activity [3]: 6.89%
Activity [4]: 61.23%
Activity [5]: 9.98%
Activity [6]: 21.9%
Activity [7]: 8.63%
Activity [8]: 55.72%
Activity [9]: 13.92%
Activity [10]: 21.73%
Activity [11]: 90.89%
Activity [12]: 3.07%
Activity [13]: 3.19%
Activity [14]: 0.63%
Activity [15]: 89.2%
Activity [16]: 3.39%
Activity [17]: 4.21%
Activity [18]: 1.03%
fold change (FC) [19]: 5.1
fold change (FC) [20]: 10

CCOC(=O)C1=C(C)NC(SCc2nnc(-c3ccc(Cl)cc3)o2)=NC1c1ccccc1Cl (stereo unspecified)
IC50 [1]: 193 µM
IC50 [2]: 255 µM

CCOC(=O)C1=C(C)NC(SCc2nnc(-c3ccc(C)cc3)o2)=NC1c1ccc(Cl)cc1 (stereo unspecified)
IC50 [1]: 220 µM
IC50 [2]: 538 µM

CCOC(=O)C1=C(C)NC(SCc2nnc(-c3ccccc3)o2)=NC1c1ccc(Cl)cc1 (stereo unspecified)
IC50 [1]: 74.4 µM
IC50 [2]: 344 µM
